# Experimental data published in PubChem BioAssay AID651627 (The Scripps Research Institute Molecular Screening Center, 2012).
# Molecular target: Protein-arginine deiminase type-4 (Homo sapiens) (UniProt Q9UM07)
# Test: residual PAD4 activity, irreversible binding – biochemical, dialysis, BAEE substrate, colorimetric citrulline readout, mechanism study for PAD4 inhibitor project, late-stage follow-up (AID 651627)
# Details: recombinant PAD4, dialysis, at 100 µM, stronger effect = lower value
# Outline: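 System: Recombinant PAD4 enzyme | Amount: 0.6 µM PAD4 | Reagent: 10 mM BAEE substrate | Benchmarks: DMSO no-compound control | Signal: Colorimetric citrulline detection, absorbance at 540 nm | Times: 20 h dialysis, 15 min BAEE reaction at 37 °C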
# Protein-arginine deiminase type-4 (Homo sapiens), sequence (Q9UM07 whole entry, looked up): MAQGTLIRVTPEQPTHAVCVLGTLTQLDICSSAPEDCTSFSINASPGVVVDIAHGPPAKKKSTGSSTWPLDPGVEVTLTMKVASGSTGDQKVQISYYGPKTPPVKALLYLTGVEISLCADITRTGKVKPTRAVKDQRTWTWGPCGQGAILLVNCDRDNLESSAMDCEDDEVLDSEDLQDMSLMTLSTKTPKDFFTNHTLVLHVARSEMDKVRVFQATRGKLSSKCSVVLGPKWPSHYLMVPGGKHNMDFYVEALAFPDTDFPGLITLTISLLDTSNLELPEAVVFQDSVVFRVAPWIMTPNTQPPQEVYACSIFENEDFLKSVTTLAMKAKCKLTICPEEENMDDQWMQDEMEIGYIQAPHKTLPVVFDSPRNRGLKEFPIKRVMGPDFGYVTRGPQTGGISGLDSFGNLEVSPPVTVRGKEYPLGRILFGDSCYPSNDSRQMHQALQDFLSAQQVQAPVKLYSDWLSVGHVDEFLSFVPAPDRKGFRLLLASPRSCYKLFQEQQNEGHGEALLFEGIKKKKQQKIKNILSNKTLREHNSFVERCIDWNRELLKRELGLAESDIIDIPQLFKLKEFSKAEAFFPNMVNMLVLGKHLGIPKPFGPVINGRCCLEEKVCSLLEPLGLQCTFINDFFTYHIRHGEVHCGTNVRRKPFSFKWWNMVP
row,Structure (SMILES),residual activity after dialysis [%]
1,NC1=CC(=O)c2cccnc2C1=O,2
2,COC1=C(Br)C(=O)c2ncccc2C1=O,0
3,NC1=CC(=O)c2ccc(-c3ccccn3)nc2C1=O,12
4,NC1=CC(=O)c2ccc(-c3cccc(C(=O)O)n3)nc2C1=O,0
5,COC(=O)c1cccc(-c2ccc3c(n2)C(=O)C(N)=CC3=O)n1,13
